Test results taken from ChEMBL document CHEMBL4373681, “Aurantiamide-related dipeptide derivatives are formyl peptide receptor 1 antagonists” (Medchemcomm, 2019).
Non-standard residues stand in square brackets, D forms with d. Residues, ends and D or L forms follow the SMILES beside them. *: point of attachment. dCha = N[C@H](CC1CCCCC1)C(=O)O; Bz = O=C(c1ccccc1)*

Key:
fMet-Leu-Phe receptor [1] = target: T1, fMet-Leu-Phe receptor (Homo sapiens, UniProt P21462); assay: Antagonist activity against FPR1 (unknown origin) transfected in human HL60 cells assessed as calcium mobilization preincubated for 30 mins followed by fMLF addition and measured for 5 sec for 240 sec by fluorometry; type: functional, cell-based
T1 sequence (P21462 whole entry): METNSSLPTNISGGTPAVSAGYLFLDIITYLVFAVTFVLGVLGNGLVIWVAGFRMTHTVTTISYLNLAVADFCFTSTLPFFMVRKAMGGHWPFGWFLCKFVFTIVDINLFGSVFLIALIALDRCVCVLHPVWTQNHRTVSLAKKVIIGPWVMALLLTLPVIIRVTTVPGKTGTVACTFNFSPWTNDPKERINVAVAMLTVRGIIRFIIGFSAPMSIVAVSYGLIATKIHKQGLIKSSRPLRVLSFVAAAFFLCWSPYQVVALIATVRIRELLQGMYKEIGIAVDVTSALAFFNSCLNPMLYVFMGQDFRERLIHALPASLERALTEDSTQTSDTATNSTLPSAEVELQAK
How it was run: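 FPR1-HL60 cells or donor neutrophils, Fluo-4 AM-loaded (1.25 µg/mL final, 30 min, 37 °C), in HBSS+/10 mM HEPES, 2×10^5 cells/well. Compound pretreatment 30 min at room temperature, then 5 nM fMLF. Peak fluorescence rise (485/538 nm) in the first 3 min was normalized to 5 nM fMLF alone (100%). IC50 from 5–6-point curves by nonlinear regression; maximal antagonist concentration ~50 μM.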

fMet-Leu-Phe receptor [2] = target: T1, fMet-Leu-Phe receptor; assay: Agonist activity at FPR1 in human neutrophils assessed as calcium mobilization incubated for 30 mins and measured for 5 sec for 240 sec by fluorometry; type: functional
How it was run: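 Neutrophils from healthy donor blood were isolated by dextran sedimentation, Histopaque 1077 gradient and hypotonic RBC lysis. They were loaded with Fluo-4 AM (1.25 µg/mL final) for 30 min at 37 °C, then resuspended in HBSS+ with 10 mM HEPES, 2×10^5 cells/well. Compound injected; fluorescence (485/538 nm) read every 5 s for 240 s at room temperature. Peak rise over baseline in the first 3 min; EC50 by nonlinear regression.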

fMet-Leu-Phe receptor [3] = target: T1, fMet-Leu-Phe receptor; assay: Antagonist activity against FPR1 in human neutrophils assessed as calcium mobilization preincubated for 30 mins followed by fMLF addition and measured for 5 sec for 240 sec by fluorometry
[4] = target: T2, N-formyl peptide receptor 2 (Homo sapiens, UniProt P25090); assay: Agonist activity at FRP2 (unknown origin) transfected in human HL60 cells assessed as calcium mobilization incubated for 30 mins and measured for 5 sec for 240 sec by fluorometry; type: functional, cell-based
T2 sequence (P25090 whole entry): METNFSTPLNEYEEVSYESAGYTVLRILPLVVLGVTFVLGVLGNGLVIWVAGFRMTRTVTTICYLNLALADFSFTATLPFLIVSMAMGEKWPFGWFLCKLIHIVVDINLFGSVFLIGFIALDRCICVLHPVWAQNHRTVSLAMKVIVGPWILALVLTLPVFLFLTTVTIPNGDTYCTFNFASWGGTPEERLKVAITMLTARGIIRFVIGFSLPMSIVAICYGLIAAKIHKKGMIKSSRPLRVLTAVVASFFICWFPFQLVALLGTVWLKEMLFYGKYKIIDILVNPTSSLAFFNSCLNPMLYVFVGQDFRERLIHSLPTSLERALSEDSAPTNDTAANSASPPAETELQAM
How it was run: (§1)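 Stably transfected HL60 cells, with G418 dropped in the final culture round, loaded with Fluo-4 AM (1.25 µg/mL final) for 30 min at 37 °C in the dark. Cells were washed into HBSS with Ca2+/Mg2+ plus 10 mM HEPES, 2×10^5 cells/well. Compound added by injector, fluorescence (ex 485/em 538 nm) read every 5 s for 240 s at room temperature. Peak change over baseline in the first 3 min; EC50 by nonlinear regression.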

fMet-Leu-Phe receptor [5] = target: T1, fMet-Leu-Phe receptor; assay: Agonist activity at FPR1 (unknown origin) transfected in human HL60 cells assessed as calcium mobilization incubated for 30 mins and measured for 5 sec for 240 sec by fluorometry; type: functional, cell-based; how it was run: as §1
[6] = target: T2, N-formyl peptide receptor 2; assay: Antagonist activity against FPR2 (unknown origin) transfected in human HL60 cells assessed as calcium mobilization preincubated for 30 mins followed by WKYMVM addition and measured for 5 sec for 240 sec by fluorometry; type: functional, cell-based
How it was run: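 FPR2-transfected HL60 cells, Fluo-4 AM-loaded (1.25 µg/mL final, 30 min, 37 °C), in HBSS+/10 mM HEPES, 2×10^5 cells/well. 30 min room-temperature compound pretreatment, then 5 nM WKYMVM. Peak fluorescence rise (485/538 nm) in the first 3 min, normalized to 5 nM WKYMVM alone (100%). IC50 by nonlinear regression of 5–6-point curves.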

Neutrophil = assay: Inhibition of fMLF-induced migration of human neutrophil preincubated for 30 mins followed by fMLF stimulation and measured after 60 mins by luminescence based assay

COC(=O)[C@H](Cc1ccccc1)NC(=O)[C@H](Cc1c[nH]c2ccccc12)NC(=O)c1ccccc1
IC50 (fMet-Leu-Phe receptor [1]): 5.8 µM | EC50 (fMet-Leu-Phe receptor [2]): Not Active | IC50 (fMet-Leu-Phe receptor [3]): 2.4 µM | EC50 [4]: Not Active | EC50 (fMet-Leu-Phe receptor [5]): Not Active | IC50 ([6]; read-out: IC50): 12.3 µM | IC50 (Neutrophil): 1.6 µM

COC(=O)[C@H](Cc1ccccc1)NC(=O)[C@@H](Cc1c[nH]c2ccccc12)NC(=O)c1ccccc1
IC50 (fMet-Leu-Phe receptor [1]): 37.4 µM | EC50 (fMet-Leu-Phe receptor [2]): Not Active | IC50 (fMet-Leu-Phe receptor [3]): 10.9 µM | EC50 [4]: Not Active | EC50 (fMet-Leu-Phe receptor [5]): Not Active | IC50 [6]: Not Active

COC(=O)[C@@H](Cc1ccccc1)NC(=O)[C@H](Cc1c[nH]c2ccccc12)NC(=O)C1CCCCC1
IC50 (fMet-Leu-Phe receptor [1]): 0.54 µM | EC50 (fMet-Leu-Phe receptor [2]): Not Active | IC50 (fMet-Leu-Phe receptor [3]): 3.3 µM | EC50 [4]: Not Active | EC50 (fMet-Leu-Phe receptor [5]): Not Active | IC50 [6]: Not Active | IC50 (Neutrophil): 3.1 µM

COC(=O)[C@@H](CC(C)C)NC(=O)[C@H](Cc1c[nH]c2ccccc12)NC(=O)c1ccccc1
IC50 (fMet-Leu-Phe receptor [1]): 24.7 µM | EC50 (fMet-Leu-Phe receptor [2]): Not Active | IC50 (fMet-Leu-Phe receptor [3]): 14.5 µM | EC50 ([4]; read-out: EC50): 10.9 µM | EC50 (fMet-Leu-Phe receptor [5]): Not Active | IC50 [6]: Not Active

COC(=O)[C@H](NC(=O)[C@H](Cc1c[nH]c2ccccc12)NC(=O)c1ccccc1)C(C)C
IC50 (fMet-Leu-Phe receptor [1]): 11.7 µM | EC50 (fMet-Leu-Phe receptor [2]): Not Active | IC50 (fMet-Leu-Phe receptor [3]): 25.3 µM | EC50 [4]: Not Active | EC50 (fMet-Leu-Phe receptor [5]): Not Active | IC50 [6]: Not Active

COC(=O)[C@@H](Cc1ccccc1)NC(=O)[C@@H](Cc1c[nH]c2ccccc12)NC(=O)c1ccccc1
IC50 (fMet-Leu-Phe receptor [1]): 16.5 µM | EC50 (fMet-Leu-Phe receptor [2]): Not Active | IC50 (fMet-Leu-Phe receptor [3]): 31.3 µM | EC50 [4]: Not Active | EC50 (fMet-Leu-Phe receptor [5]): Not Active | IC50 [6]: Not Active

COC(=O)[C@@H](Cc1ccccc1)NC(=O)[C@H](Cc1c[nH]c2ccccc12)NC(=O)CC(C)C
IC50 (fMet-Leu-Phe receptor [1]): 19.6 µM | EC50 (fMet-Leu-Phe receptor [2]): Not Active | IC50 (fMet-Leu-Phe receptor [3]): 27.7 µM | EC50 [4]: Not Active | EC50 (fMet-Leu-Phe receptor [5]): Not Active | IC50 [6]: Not Active

COC(=O)[C@@H](Cc1ccccc1)NC(=O)[C@H](Cc1c[nH]c2ccccc12)NC(=O)OC(C)(C)C
IC50 (fMet-Leu-Phe receptor [1]): 17.1 µM | EC50 (fMet-Leu-Phe receptor [2]): Not Active | IC50 (fMet-Leu-Phe receptor [3]): 12.6 µM | EC50 ([4]; read-out: EC50): 10.5 µM | EC50 (fMet-Leu-Phe receptor [5]): Not Active | IC50 [6]: Not Active

COC(=O)[C@@H](Cc1ccccc1)NC(=O)[C@H](Cc1c[nH]c2ccccc12)NC(=O)c1ccccc1
IC50 (fMet-Leu-Phe receptor [1]): 0.45 µM | EC50 (fMet-Leu-Phe receptor [2]): Not Active | IC50 (fMet-Leu-Phe receptor [3]): 0.18 µM | EC50 [4]: Not Active | EC50 (fMet-Leu-Phe receptor [5]): Not Active | IC50 [6]: Not Active | IC50 (Neutrophil): 0.48 µM

COC(=O)[C@@H](CC1CCCCC1)NC(=O)[C@H](Cc1c[nH]c2ccccc12)NC(=O)c1ccccc1 (Bz-Trp-[dCha]-OMe)
IC50 (fMet-Leu-Phe receptor [1]): 0.67 µM | EC50 (fMet-Leu-Phe receptor [2]): Not Active | IC50 (fMet-Leu-Phe receptor [3]): 0.12 µM | EC50 [4]: Not Active | EC50 (fMet-Leu-Phe receptor [5]): Not Active | IC50 [6]: Not Active | IC50 (Neutrophil): 0.62 µM
